Tests used:
Format in all cases: functional
[1] = system: Mus musculus; experiment: Analgesic activity in ICR mouse assessed as increase in pain threshold variation at 2 umol/kg, ip administered as single dose measured after 180 mins by tail flick test
Summary of the method: (§1)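 Mice were housed 12/12 h light/dark at 21 ± 2 °C for one day, then given a single dose. Tail-flick basal threshold was read four times, then every 30 min up to 180 min, with a 10 s cut-off. PTV = (post-dose threshold − basal)/basal. n = 12, mean ± SD%, one-way ANOVA against saline vehicle at each time point.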

[2] = system: Mus musculus; experiment: Analgesic activity in ICR mouse assessed as increase in pain threshold variation at 2 umol/kg, ip administered as single dose measured after 60 mins by tail flick test; conditions: in the assay text read “po administered” for “ip administered”; summary of the method: as §1
[3] = system: Mus musculus; experiment: Analgesic activity in ICR mouse assessed as increase in pain threshold variation at 2 umol/kg, ip administered as single dose measured after 120 mins by tail flick test; conditions: in the assay text read “po administered” for “ip administered”; summary of the method: as §1
[4] = system: Mus musculus; experiment: Analgesic activity in ICR mouse assessed as increase in pain threshold variation at 2 umol/kg, ip administered as single dose measured after 150 mins by tail flick test; conditions: in the assay text read “po administered” for “ip administered”; summary of the method: as §1
[5] = system: Mus musculus; experiment: Analgesic activity in ICR mouse assessed as increase in pain threshold variation at 0.2 umol/kg, ip administered as single dose measured after 150 mins by tail flick test; conditions: in the assay text read “po administered” for “ip administered”; summary of the method: as §1
[6] = system: Mus musculus; experiment: Antiinflammatory activity in ICR mouse assessed as inhibition of xylene-induced ear edema at 10 umol/kg, po
Summary of the method: (§2)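 Male ICR mice (20 ± 2 g), 12 per group, were dosed orally: test agents as suspensions in normal saline, aspirin in CMC. After 30 min, 0.03 ml xylene was applied to both surfaces of the right ear, with the left ear as control. After 2 h the mice were killed, 8 mm ear discs were weighed, and edema was taken as right minus left weight.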

[7] = system: Mus musculus; experiment: Analgesic activity in ICR mouse assessed as increase in pain threshold variation at 0.2 umol/kg, ip administered as single dose measured after 30 mins by tail flick test; summary of the method: as §1
[8] = system: Mus musculus; experiment: Antiinflammatory activity in ICR mouse assessed as inhibition of xylene-induced ear edema at 20 umol/kg, po; summary of the method: as §2
[9] = system: Mus musculus; experiment: Analgesic activity in ICR mouse assessed as increase in pain threshold variation at 2 umol/kg, ip administered as single dose measured after 90 mins by tail flick test; conditions: in the assay text read “po administered” for “ip administered”; summary of the method: as §1
[10] = system: Mus musculus; experiment: Analgesic activity in ICR mouse assessed as increase in pain threshold variation at 2 umol/kg, ip administered as single dose measured after 30 mins by tail flick test; conditions: in the assay text read “po administered” for “ip administered”; summary of the method: as §1
[11] = system: Mus musculus; experiment: Analgesic activity in ICR mouse assessed as increase in pain threshold variation at 20 umol/kg, po administered as single dose measured after 30 mins by tail flick test
Summary of the method: (§3)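 Tail-flick test in mice housed 12/12 h light/dark at 21 ± 2 °C for one day. A single oral dose of 20 µmol/kg was given in 0.2 ml normal saline; vehicle controls got saline alone. Basal threshold was measured four times, then every 30 min to 180 min, with a 10 s cut-off. PTV = (post − basal)/basal. n = 12, mean ± SD%, one-way ANOVA.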

[12] = system: Mus musculus; experiment: Antiinflammatory activity in ICR mouse assessed as inhibition of xylene-induced ear edema at 5 umol/kg, po; summary of the method: as §2
[13] = system: Mus musculus; experiment: Analgesic activity in ICR mouse assessed as increase in pain threshold variation at 20 umol/kg, po administered as single dose measured after 150 mins by tail flick test; summary of the method: as §3
[14] = system: Mus musculus; experiment: Analgesic activity in ICR mouse assessed as increase in pain threshold variation at 0.2 umol/kg, ip administered as single dose measured after 120 mins by tail flick test; summary of the method: as §1
[15] = system: Mus musculus; experiment: Analgesic activity in ICR mouse assessed as increase in pain threshold variation at 20 umol/kg, po administered as single dose measured after 180 mins by tail flick test; summary of the method: as §3
[16] = system: Mus musculus; experiment: Analgesic activity in ICR mouse assessed as increase in pain threshold variation at 0.2 umol/kg, ip administered as single dose measured after 180 mins by tail flick test; conditions: in the assay text read “po administered” for “ip administered”; summary of the method: as §1
[17] = system: Mus musculus; experiment: Analgesic activity in ICR mouse assessed as increase in pain threshold variation at 20 umol/kg, po administered as single dose measured after 90 mins by tail flick test; summary of the method: as §3
[18] = system: Mus musculus; experiment: Analgesic activity in ICR mouse assessed as increase in pain threshold variation at 0.2 umol/kg, ip administered as single dose measured after 60 mins by tail flick test; summary of the method: as §1
[19] = system: Mus musculus; experiment: Analgesic activity in ICR mouse assessed as increase in pain threshold variation at 20 umol/kg, po administered as single dose measured after 60 mins by tail flick test; summary of the method: as §3
[20] = system: Mus musculus; experiment: Analgesic activity in ICR mouse assessed as increase in pain threshold variation at 0.2 umol/kg, ip administered as single dose measured after 90 mins by tail flick test; summary of the method: as §1
[21] = system: Mus musculus; experiment: Analgesic activity in ICR mouse assessed as increase in pain threshold variation at 20 umol/kg, po administered as single dose measured after 120 mins by tail flick test; summary of the method: as §3
[22] = system: Mus musculus; experiment: Analgesic activity in ICR mouse assessed as increase in pain threshold variation at 165 umol/kg, po administered as single dose measured after 30 mins by tail flick test
[23] = system: Mus musculus; experiment: Analgesic activity in ICR mouse assessed as increase in pain threshold variation at 165 umol/kg, po administered as single dose measured after 90 mins by tail flick test
[24] = system: Mus musculus; experiment: Antiinflammatory activity in ICR mouse assessed as inhibition of xylene-induced ear edema at 165 umol/kg, po; summary of the method: as §2
[25] = system: Mus musculus; experiment: Analgesic activity in ICR mouse assessed as increase in pain threshold variation at 165 umol/kg, po administered as single dose measured after 60 mins by tail flick test
[26] = system: Mus musculus; experiment: Analgesic activity in ICR mouse assessed as increase in pain threshold variation at 165 umol/kg, po administered as single dose measured after 150 mins by tail flick test
[27] = system: Mus musculus; experiment: Analgesic activity in ICR mouse assessed as increase in pain threshold variation at 165 umol/kg, po administered as single dose measured after 120 mins by tail flick test
[28] = system: Mus musculus; experiment: Analgesic activity in ICR mouse assessed as increase in pain threshold variation at 165 umol/kg, po administered as single dose measured after 180 mins by tail flick test
[29] = system: Mus musculus; experiment: Analgesic activity in ICR mouse assessed as increase in pain threshold variation at 20 umol/kg, ip administered as single dose measured after 120 mins by tail flick test
Summary of the method: (§4)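 Mice were housed on a 12/12 light/dark cycle at 21 ± 2 °C for one day before use. Each got a single intraperitoneal dose of 20 µmol/kg in normal saline; vehicle controls got […]. Tail-flick basal threshold was read four times, then every 30 min to 180 min with a 10 s cut-off. PTV = (post-dose threshold − basal)/basal. n = 12, mean ± SD, one-way ANOVA.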

[30] = system: Mus musculus; experiment: Analgesic activity in ICR mouse assessed as increase in pain threshold variation at 20 umol/kg, ip administered as single dose measured after 60 mins by tail flick test; summary of the method: as §4
[31] = system: Mus musculus; experiment: Analgesic activity in ICR mouse assessed as increase in pain threshold variation at 20 umol/kg, ip administered as single dose measured after 150 mins by tail flick test; summary of the method: as §4
[32] = system: Mus musculus; experiment: Analgesic activity in ICR mouse assessed as increase in pain threshold variation at 20 umol/kg, ip administered as single dose measured after 90 mins by tail flick test; summary of the method: as §4
[33] = system: Mus musculus; experiment: Analgesic activity in ICR mouse assessed as increase in pain threshold variation at 20 umol/kg, ip administered as single dose measured after 30 mins by tail flick test; summary of the method: as §4
[34] = system: Mus musculus; experiment: Analgesic activity in ICR mouse assessed as increase in pain threshold variation at 20 umol/kg, ip administered as single dose measured after 180 mins by tail flick test; summary of the method: as §4

| SMILES | inhibition in vivo at 10 µmol/kg [6] [%] | inhibition in vivo at 20 µmol/kg [8] [%] | Activity [11] [%] | inhibition in vivo at 5 µmol/kg [12] [%] | Activity [13] [%] | Activity [15] [%] | Activity [17] [%] | Activity [19] [%] | Activity [21] [%] | other results |
| --- | --- | --- | --- | --- | --- | --- | --- | --- | --- | --- |
| COC(=O)[C@H](C)/N=C/C=C/N[C@@H](C)C(=O)OC | 41.9 | 53.1 | 32.26 | 14.8 | 44.71 | 42.29 | 48.4 | 32.49 | 53.33 | Activity [1]: 27.31%; Activity [2]: 25%; Activity [3]: 35.87%; Activity [4]: 28.25%; Activity [5]: 20.27%; Activity [7]: 12.24%; Activity [9]: 30.94%; Activity [10]: 24.58%; Activity [14]: 22.08%; Activity [16]: 18.8%; Activity [18]: 16.79%; Activity [20]: 17.41% |
| COC(=O)[C@H](C)N |  |  | 7.37 |  | 11.01 | 11.44 | 12.02 | 12.66 | 11.55 |  |
| CCC(C)[C@H](/N=C/C=C/N[C@H](C(=O)OC)C(C)CC)C(=O)OC (some centres not stated) | 68 | 77.6 | 18.66 | 48.9 | 34.89 | 32.75 | 34.31 | 19.68 | 41.65 |  |
| COC(=O)[C@H](CC(C)C)/N=C/C=C/N[C@@H](CC(C)C)C(=O)OC | 80.9 | 88.6 | 26.52 | 73.1 | 42.38 | 41.84 | 40.37 | 29.79 | 45.12 |  |
| COC(=O)[C@H](CCSC)/N=C/C=C/N[C@@H](CCSC)C(=O)OC |  | 25.4 | 28.73 |  | 22.05 | 21.18 | 31.61 | 29.93 | 23.37 |  |
| COC(=O)[C@H](Cc1ccccc1)/N=C/C=C/N[C@@H](Cc1ccccc1)C(=O)OC | 25.4 | 36.8 | 28.22 | 12.9 | 35.33 | 30.66 | 35.82 | 28.92 | 40.67 |  |
| COC(=O)[C@H](COCc1ccccc1)/N=C/C=C/N[C@@H](COCc1ccccc1)C(=O)OC |  | 55 | 32.18 |  | 34.17 | 33.33 | 36.24 | 34.87 | 37.48 |  |
| COC(CC(OC)OC)OC |  |  | 6.22 |  | 11.8 | 11.89 | 12.15 | 11.84 | 11.93 |  |
| CC(=O)Oc1ccccc1C(=O)O [ASPIRIN] |  |  |  |  |  |  |  |  |  | Activity [22]: 12.88%; Activity [23]: 19.79%; inhibition in vivo at 165 µmol/kg [24]: 65.1%; Activity [25]: 18.69%; Activity [26]: 14.59%; Activity [27]: 16.46%; Activity [28]: 14.65% |
| CN1CC[C@]23c4c5ccc(O)c4O[C@H]2[C@@H](O)C=C[C@H]3[C@H]1C5 [MORPHINE] |  |  |  |  |  |  |  |  |  | Activity [29]: 64.9%; Activity [30]: 177.6%; Activity [31]: 36.7%; Activity [32]: 122.7%; Activity [33]: 147%; Activity [34]: 32.9% |

Source: ChEMBL document CHEMBL1157630, “A class of novel Schiff's bases: Synthesis, therapeutic action for chronic pain, anti-inflammation and 3D QSAR analysis” (2010)
